Reference: ChEMBL document CHEMBL4043246, “Discovery of novel [1,2,4]triazolo[4,3-a]quinoxaline aminophenyl derivatives as BET inhibitors for cancer treatment” (Bioorg Med Chem Lett, 2017)

Legend:
Rattus norvegicus [1] = assay: Tmax in rat at 20 mg/kg, po; format: ADME, organism-based; details: in vivo
In short: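 Rat pharmacokinetics after a single intravenous dose of 2 mg/kg or oral doses of 5 mg/kg and 20 mg/kg. Reported parameters are Tmax, Cmax, T1/2, AUCt, AUC∞, CL, Vss and F(%). CL, Vss and F come from the intravenous/oral 2 and 5 mg/kg arms.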

Peregrin (Homo sapiens) = Peregrin (Homo sapiens) (UniProt P55201); assay: Inhibition of human partial length BRPF1 (E627 to G740 residues) expressed in bacterial expression system assessed as residual activity at 500 nM relative to control by BROMOscan assay
[2] = biological target: Bromodomain-containing protein 2 (Homo sapiens) (UniProt P25440); assay: Inhibition of human partial length BRD2 BD1 (K71 to N194 residues) expressed in bacterial expression system assessed as residual activity at 500 nM relative to control by BROMOscan assay
[3] = biological target: T1, Bromodomain-containing protein 4 (Homo sapiens, UniProt O60885); assay: Inhibition of human partial length BRD4 BD2 (K333 to E460 residues) expressed in bacterial expression system assessed as residual activity at 500 nM relative to control by BROMOscan assay
[4] = Cell cycle arrest in human TY82 cells assessed as accumulation at G1 phase at 3 uM after 24 hrs by DAPI staining based assay (reference value: 73%); format: functional
[5] = biological target: Bromodomain-containing protein 3 (Homo sapiens) (UniProt Q15059); assay: Inhibition of human partial length BRD3 BD2 (G306 to P416 residues) expressed in bacterial expression system assessed as residual activity at 500 nM relative to control by BROMOscan assay
[6] = Stability in human liver microsomes assessed as parent compound remaining after 30 mins; format: ADME, microsome; details: read-out: Stability
In short: (§1)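 Incubated in vitro with mouse, rat or human liver microsomes for 30 minutes. Result expressed as percent of parent compound remaining.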

[7] = biological target: T1, Bromodomain-containing protein 4; assay: Inhibition of BRD4 BD1-BD2 (unknown origin) using tetraacetylated histone peptide as substrate after 2 hrs by alphascreen assay
[8] = biological target: Bromodomain-containing protein 7 (Homo sapiens) (UniProt Q9NPI1); assay: Inhibition of human partial length BRD7 (L125 to R254 residues) expressed in mammalian expression system assessed as residual activity at 500 nM relative to control by BROMOscan assay
[9] = biological target: E3 ubiquitin-protein ligase TRIM33 (Homo sapiens) (UniProt Q9UPN9); assay: Inhibition of human partial length TRIM33-phd-bromo (D882 to A1087 residues) expressed in bacterial expression system assessed as residual activity at 500 nM relative to control by BROMOscan assay
[10] = Cell cycle arrest in human TY82 cells assessed as accumulation at S phase at 1 uM after 24 hrs by DAPI staining based assay (reference value: 11%); format: functional
[11] = biological target: T1, Bromodomain-containing protein 4; assay: Inhibition of human partial length BRD4 BD1 (N44 to E168 residues) expressed in bacterial expression system assessed as residual activity at 500 nM relative to control by BROMOscan assay
[12] = Cell cycle arrest in human TY82 cells assessed as accumulation at sub-G1 phase at 3 uM after 24 hrs by DAPI staining based assay (reference value: 6%); format: functional
[13] = biological target: CREB-binding protein (Homo sapiens) (UniProt Q92793); assay: Inhibition of human partial length CREBBP (R1081 to G1197 residues) expressed in bacterial expression system assessed as residual activity at 500 nM relative to control by BROMOscan assay
[14] = biological target: Transcription intermediary factor 1-alpha (Homo sapiens) (UniProt O15164); assay: Inhibition of human partial length TRIM24-phd-bromo (P790 to P977 residues) expressed in bacterial expression system assessed as residual activity at 500 nM relative to control by BROMOscan assay
[15] = biological target: Bromodomain adjacent to zinc finger domain protein 2A (Homo sapiens) (UniProt Q9UIF9); assay: Inhibition of human partial length BAZ2A (M1792 to L1905 residues) expressed in bacterial expression system assessed as residual activity at 500 nM relative to control by BROMOscan assay
[16] = biological target: Bromodomain and PHD finger-containing protein 3 (Homo sapiens) (UniProt Q9ULD4); assay: Inhibition of human partial length BRPF3 (E588 to G701 residues) expressed in bacterial expression system assessed as residual activity at 500 nM relative to control by BROMOscan assay
[17] = Stability in mouse liver microsomes assessed as parent compound remaining after 30 mins; format: ADME, microsome; details: read-out: Stability; in short: as §1
[18] = biological target: Nucleosome-remodeling factor subunit BPTF (Homo sapiens) (UniProt Q12830); assay: Inhibition of human partial length FALZ (S2791 to H2911 residues) expressed in bacterial expression system assessed as residual activity at 500 nM relative to control by BROMOscan assay
[19] = biological target: Bromodomain-containing protein 9 (Homo sapiens) (UniProt Q9H8M2); assay: Inhibition of human partial length BRD9 (R130 to V259 residues) expressed in bacterial expression system assessed as residual activity at 500 nM relative to control by BROMOscan assay
[20] = AUCt in rat at 20 mg/kg, po; format: ADME, organism-based; details: in vivo
In short: (§2)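 Rat pharmacokinetics with single dosing, either intravenous at 2 mg/kg or oral at 5 or 20 mg/kg. AUC is reported both to the last time point (AUCt) and extrapolated to infinity, in ug.hr/mL.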

[21] = biological target: Bromodomain testis-specific protein (Homo sapiens) (UniProt Q58F21); assay: Inhibition of human partial length BRDT BD2 (K250 to E382 residues) expressed in bacterial expression system assessed as residual activity at 500 nM relative to control by BROMOscan assay
[22] = biological target: SWI/SNF-related matrix-associated actin-dependent regulator of chromatin subfamily A member 2 (Homo sapiens) (UniProt P51531); assay: Inhibition of human partial length SMARCA2 (S1377 to Q1486 residues) expressed in bacterial expression system assessed as residual activity at 500 nM relative to control by BROMOscan assay
[23] = biological target: Protein polybromo-1 (Homo sapiens) (UniProt Q86U86); assay: Inhibition of human partial length PBRM1 BD2 (S178 to E291 residues) expressed in bacterial expression system assessed as residual activity at 500 nM relative to control by BROMOscan assay
THP-1 = assay: Antiproliferative activity against human THP1 cells; format: functional, cell-based
[24] = biological target: ATPase family AAA domain-containing protein 2B (Homo sapiens) (UniProt Q9ULI0); assay: Inhibition of human partial length ATAD2B (Q955 to R1082 residues) expressed in bacterial expression system assessed as residual activity at 500 nM relative to control by BROMOscan assay
Rattus norvegicus [25] = assay: AUCinfinity in rat at 20 mg/kg, po; format: ADME, organism-based; parameters: dose 20 mg/kg, time infinity, route oral; details: in vivo; in short: as §2
[26] = biological target: Histone acetyltransferase KAT2A (Homo sapiens) (UniProt Q92830); assay: Inhibition of human partial length GCN5L2 (E726 to K837 residues) expressed in bacterial expression system assessed as residual activity at 500 nM relative to control by BROMOscan assay

Peregrin (Homo sapiens), sequence (P55201 whole entry, the tested form may be a part): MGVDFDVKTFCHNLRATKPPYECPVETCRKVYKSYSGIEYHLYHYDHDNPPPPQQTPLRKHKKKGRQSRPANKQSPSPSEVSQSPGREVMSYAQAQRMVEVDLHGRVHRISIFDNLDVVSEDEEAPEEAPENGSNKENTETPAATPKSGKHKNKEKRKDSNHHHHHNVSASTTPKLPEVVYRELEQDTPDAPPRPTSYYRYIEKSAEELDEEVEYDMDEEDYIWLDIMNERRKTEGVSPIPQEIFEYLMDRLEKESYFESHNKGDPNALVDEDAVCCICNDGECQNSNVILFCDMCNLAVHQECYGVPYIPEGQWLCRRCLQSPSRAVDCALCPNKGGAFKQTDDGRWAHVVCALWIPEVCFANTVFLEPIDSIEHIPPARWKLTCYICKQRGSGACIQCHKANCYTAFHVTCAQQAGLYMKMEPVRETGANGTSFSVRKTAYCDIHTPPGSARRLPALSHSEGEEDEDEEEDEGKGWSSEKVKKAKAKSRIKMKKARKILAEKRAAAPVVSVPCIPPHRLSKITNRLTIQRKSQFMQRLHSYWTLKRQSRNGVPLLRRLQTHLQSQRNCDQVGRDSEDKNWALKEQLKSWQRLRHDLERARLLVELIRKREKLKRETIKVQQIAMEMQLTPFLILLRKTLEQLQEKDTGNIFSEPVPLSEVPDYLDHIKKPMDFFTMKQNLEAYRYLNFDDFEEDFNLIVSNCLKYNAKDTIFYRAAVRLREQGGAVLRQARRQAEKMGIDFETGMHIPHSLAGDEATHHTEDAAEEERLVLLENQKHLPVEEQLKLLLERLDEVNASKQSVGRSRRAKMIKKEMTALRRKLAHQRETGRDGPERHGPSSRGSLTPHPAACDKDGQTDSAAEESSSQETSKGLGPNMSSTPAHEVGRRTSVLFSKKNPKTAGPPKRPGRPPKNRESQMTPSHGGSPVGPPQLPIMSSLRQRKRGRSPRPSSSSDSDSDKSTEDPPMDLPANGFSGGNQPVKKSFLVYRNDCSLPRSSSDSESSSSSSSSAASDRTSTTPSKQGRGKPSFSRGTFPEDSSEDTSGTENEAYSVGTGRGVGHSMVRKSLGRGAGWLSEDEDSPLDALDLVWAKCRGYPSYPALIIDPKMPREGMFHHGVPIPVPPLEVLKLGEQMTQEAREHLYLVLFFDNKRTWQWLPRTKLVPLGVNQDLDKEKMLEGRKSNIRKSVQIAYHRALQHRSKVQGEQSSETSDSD
E3 ubiquitin-protein ligase TRIM33 (Homo sapiens), sequence (Q9UPN9 whole entry, the tested form may be a part): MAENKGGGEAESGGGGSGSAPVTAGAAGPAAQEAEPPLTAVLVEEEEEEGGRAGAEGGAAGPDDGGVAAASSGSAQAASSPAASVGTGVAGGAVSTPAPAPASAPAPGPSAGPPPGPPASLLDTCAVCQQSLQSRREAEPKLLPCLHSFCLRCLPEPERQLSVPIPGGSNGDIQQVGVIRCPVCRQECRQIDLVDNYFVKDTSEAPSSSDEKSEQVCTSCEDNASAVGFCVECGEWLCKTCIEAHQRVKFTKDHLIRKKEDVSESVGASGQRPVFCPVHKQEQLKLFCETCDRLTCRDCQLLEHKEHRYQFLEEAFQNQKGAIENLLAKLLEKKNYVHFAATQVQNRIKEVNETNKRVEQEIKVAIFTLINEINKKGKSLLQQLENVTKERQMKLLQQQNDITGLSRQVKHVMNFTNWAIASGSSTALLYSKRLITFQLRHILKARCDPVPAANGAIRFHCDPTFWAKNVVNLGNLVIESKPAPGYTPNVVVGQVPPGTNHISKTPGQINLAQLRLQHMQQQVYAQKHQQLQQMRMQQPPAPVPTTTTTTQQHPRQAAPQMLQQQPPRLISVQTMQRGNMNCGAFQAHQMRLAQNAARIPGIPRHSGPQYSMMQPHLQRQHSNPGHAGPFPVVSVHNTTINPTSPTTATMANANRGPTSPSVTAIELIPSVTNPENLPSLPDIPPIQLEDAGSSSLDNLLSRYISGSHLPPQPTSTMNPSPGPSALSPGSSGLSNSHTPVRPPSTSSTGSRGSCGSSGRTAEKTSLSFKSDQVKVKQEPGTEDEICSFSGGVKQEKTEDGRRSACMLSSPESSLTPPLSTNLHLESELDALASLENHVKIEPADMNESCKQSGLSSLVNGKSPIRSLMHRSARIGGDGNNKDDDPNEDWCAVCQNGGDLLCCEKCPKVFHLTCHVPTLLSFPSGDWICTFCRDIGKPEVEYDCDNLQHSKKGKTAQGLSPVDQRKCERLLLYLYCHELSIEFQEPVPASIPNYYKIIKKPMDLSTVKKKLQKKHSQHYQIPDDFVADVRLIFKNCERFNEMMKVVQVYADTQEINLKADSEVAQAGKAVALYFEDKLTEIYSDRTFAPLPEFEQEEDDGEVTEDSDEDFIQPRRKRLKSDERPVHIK
Bromodomain-containing protein 3 (Homo sapiens), sequence (Q15059 2-726 limits assumed): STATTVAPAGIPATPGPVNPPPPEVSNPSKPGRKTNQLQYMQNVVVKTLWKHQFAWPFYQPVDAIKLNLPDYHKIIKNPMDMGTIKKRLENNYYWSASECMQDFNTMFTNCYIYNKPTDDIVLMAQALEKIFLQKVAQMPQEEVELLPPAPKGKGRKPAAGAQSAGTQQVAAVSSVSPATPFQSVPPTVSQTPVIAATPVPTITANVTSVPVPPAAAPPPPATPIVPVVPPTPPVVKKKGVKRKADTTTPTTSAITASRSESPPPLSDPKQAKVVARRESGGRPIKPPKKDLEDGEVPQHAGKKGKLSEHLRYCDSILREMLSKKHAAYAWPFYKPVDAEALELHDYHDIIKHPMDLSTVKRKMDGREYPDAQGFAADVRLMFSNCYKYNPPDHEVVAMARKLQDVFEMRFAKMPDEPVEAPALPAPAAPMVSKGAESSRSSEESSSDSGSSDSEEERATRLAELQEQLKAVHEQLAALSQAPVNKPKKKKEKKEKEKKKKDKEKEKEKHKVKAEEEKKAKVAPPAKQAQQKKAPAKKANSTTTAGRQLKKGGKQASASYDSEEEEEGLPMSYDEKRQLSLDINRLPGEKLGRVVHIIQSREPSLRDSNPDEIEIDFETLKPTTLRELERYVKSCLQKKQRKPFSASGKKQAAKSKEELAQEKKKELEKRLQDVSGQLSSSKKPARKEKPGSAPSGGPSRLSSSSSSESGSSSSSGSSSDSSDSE
Bromodomain and PHD finger-containing protein 3 (Homo sapiens), sequence (Q9ULD4 whole entry, the tested form may be a part): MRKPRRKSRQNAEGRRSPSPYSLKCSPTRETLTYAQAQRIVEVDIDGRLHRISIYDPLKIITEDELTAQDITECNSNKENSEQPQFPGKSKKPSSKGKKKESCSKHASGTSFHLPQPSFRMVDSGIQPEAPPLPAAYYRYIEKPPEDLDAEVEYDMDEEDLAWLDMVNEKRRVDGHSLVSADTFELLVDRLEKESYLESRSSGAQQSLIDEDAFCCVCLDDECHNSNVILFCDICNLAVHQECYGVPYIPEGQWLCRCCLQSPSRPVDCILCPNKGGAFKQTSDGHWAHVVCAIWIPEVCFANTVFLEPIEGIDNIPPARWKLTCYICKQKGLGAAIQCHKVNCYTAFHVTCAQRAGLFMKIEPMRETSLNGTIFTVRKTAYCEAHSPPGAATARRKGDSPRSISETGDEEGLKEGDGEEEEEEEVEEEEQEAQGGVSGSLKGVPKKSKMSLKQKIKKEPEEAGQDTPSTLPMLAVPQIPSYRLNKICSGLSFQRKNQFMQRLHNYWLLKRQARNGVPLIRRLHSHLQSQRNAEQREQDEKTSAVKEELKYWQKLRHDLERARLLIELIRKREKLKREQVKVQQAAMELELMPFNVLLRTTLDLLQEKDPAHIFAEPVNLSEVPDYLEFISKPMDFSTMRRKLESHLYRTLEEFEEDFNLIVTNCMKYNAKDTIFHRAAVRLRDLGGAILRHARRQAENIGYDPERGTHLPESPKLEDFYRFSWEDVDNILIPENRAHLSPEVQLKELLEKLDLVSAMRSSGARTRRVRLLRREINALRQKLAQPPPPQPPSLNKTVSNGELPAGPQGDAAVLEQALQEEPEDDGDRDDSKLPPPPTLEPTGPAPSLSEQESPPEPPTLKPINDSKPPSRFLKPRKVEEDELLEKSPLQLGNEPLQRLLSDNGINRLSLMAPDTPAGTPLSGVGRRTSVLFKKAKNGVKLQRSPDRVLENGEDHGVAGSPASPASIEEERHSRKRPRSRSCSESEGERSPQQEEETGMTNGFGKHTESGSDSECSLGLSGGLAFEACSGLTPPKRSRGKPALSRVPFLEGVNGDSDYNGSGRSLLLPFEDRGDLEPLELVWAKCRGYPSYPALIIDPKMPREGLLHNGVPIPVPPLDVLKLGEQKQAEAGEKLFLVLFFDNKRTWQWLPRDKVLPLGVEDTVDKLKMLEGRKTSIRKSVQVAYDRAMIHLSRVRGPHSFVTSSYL
Bromodomain-containing protein 9 (Homo sapiens), sequence (Q9H8M2 whole entry, the tested form may be a part): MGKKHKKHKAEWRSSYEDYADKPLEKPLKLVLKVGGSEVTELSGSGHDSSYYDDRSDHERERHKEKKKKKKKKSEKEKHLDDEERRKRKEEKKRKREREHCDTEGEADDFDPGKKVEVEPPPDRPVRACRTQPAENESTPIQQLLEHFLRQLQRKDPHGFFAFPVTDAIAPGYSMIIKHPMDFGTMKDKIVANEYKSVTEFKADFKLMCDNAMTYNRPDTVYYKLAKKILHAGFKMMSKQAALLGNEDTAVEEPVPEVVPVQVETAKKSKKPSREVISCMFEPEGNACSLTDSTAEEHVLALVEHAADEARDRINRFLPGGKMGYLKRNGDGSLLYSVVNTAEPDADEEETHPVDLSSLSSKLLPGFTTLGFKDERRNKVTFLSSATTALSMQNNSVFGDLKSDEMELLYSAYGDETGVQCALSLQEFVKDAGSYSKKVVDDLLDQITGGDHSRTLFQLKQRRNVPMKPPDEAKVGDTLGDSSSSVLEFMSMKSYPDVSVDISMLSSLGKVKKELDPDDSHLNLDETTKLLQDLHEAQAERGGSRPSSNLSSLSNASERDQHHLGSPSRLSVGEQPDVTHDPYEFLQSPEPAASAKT

## Cc1nnc2c(Nc3cccc(CNC(=O)C(C)C)c3)nc3ccccc3n12
Rattus norvegicus [1]
  Tmax: 1.3 h
Peregrin (Homo sapiens)
  Activity: 37%
[2]
  Activity: 11%
[3]
  Activity: 16%
[4]
  Activity: 89%
[5]
  Activity: 30%
[6]
  remaining at 0.5 h: 92%
[7]
  IC50: 68 nM
[8]
  Activity: 80%
[9]
  Activity: 100%
[10]
  Activity: 6%
[11]
  Activity: 17%
[12]
  Activity: 4%
[13]
  Activity: 87%
[14]
  Activity: 100%
[15]
  Activity: 85%
[16]
  Activity: 87%
[17]
  remaining at 0.5 h: 0.024%
[18]
  Activity: 90%
[19]
  Activity: 61%
[20]
  AUC(0-t): 20600 ng·h/mL
[21]
  Activity: 14%
[22]
  Activity: 100%
[23]
  Activity: 87%
THP-1
  IC50: 1600 nM
[24]
  Activity: 96%
Rattus norvegicus [25]
  AUC: 25300 ng·h/mL
[26]
  Activity: 100%
